pIC50: −log10 of the molar value.
Legend:
Type in all cases: functional, cell-based
[1] = tested on: A549; assay: Cytotoxicity against human A549 cells after 72 hrs by SRB assay; conditions: A549, 72 h
How it was run: (§1)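 Cells kept as monolayers at 37 °C in 5% CO2 with 10% heat-inactivated FBS; A549 was grown in DMEM, HepG2 and MCF-7 in RPMI. Trypsinized cells were seeded at 1000-2000/well, left 24 h, then exposed 72 h to a range of concentrations. Cells were fixed with 10% TCA (1 h, 4 °C) and stained with 0.4% SRB in 1% acetic acid for 10 min. Dye was dissolved in Tris-HCl, OD read at 564 nm, and IC50 taken from %-viability dose-response curves.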

[2] = tested on: MCF7; assay: Cytotoxicity against human MCF7 cells after 72 hrs by SRB assay; conditions: MCF7, 72 h; how it was run: as §1
[3] = tested on: HepG2; assay: Cytotoxicity against human HepG2 cells after 72 hrs by SRB assay; conditions: HepG2, 72 h; how it was run: as §1

SMILES	pIC50 [1]	pIC50 [2]	pIC50 [3]
CCOC(=O)c1nn(-c2ccc(OC)cc2)/c(=N/c2nc(-c3c(C)n(C)n(-c4ccccc4)c3=O)cs2)s1	4.88	4.80	4.89
CCOC(=O)c1nn(-c2ccccc2)/c(=N/c2nc(-c3c(C)n(C)n(-c4ccccc4)c3=O)cs2)s1	< 4.00	< 4.00	< 4.00
Cc1c(-c2csc(/N=C3\SCC(=O)N3c3ccccc3)n2)c(=O)n(-c2ccccc2)n1C	< 4.00	< 4.00	4.15
CC(=O)c1nn(-c2ccc([N+](=O)[O-])cc2)/c(=N/c2nc(-c3c(C)n(C)n(-c4ccccc4)c3=O)cs2)s1	< 4.00	< 4.00	< 4.00
CC(=O)c1nn(-c2ccccc2)/c(=N/c2nc(-c3c(C)n(C)n(-c4ccccc4)c3=O)cs2)s1	< 4.00	< 4.00	4.17
Cc1c(-c2csc(/N=c3\sc(-c4ccccc4)nn3-c3ccccc3)n2)c(=O)n(-c2ccccc2)n1C	< 4.00	< 4.00	< 4.00
COc1ccc(-n2nc(C(C)=O)s/c2=N\c2nc(-c3c(C)n(C)n(-c4ccccc4)c3=O)cs2)cc1	4.58	4.19	4.38
CCOC(=O)c1nn(-c2ccc(Cl)cc2)/c(=N/c2nc(-c3c(C)n(C)n(-c4ccccc4)c3=O)cs2)s1	< 4.00	< 4.00	< 4.00
Cc1c(-c2csc(/N=C3\S/C(=C\c4ccc(N(C)C)cc4)C(=O)N3c3ccccc3)n2)c(=O)n(-c2ccccc2)n1C	< 4.00	< 4.00	< 4.00
COc1ccc(/C=C2\S/C(=N\c3nc(-c4c(C)n(C)n(-c5ccccc5)c4=O)cs3)N(c3ccccc3)C2=O)cc1	5.04	4.58	4.88
COc1cccc2c1C(=O)c1c(O)c3c(c(O)c1C2=O)C[C@@](O)(C(=O)CO)C[C@@H]3O[C@H]1C[C@H](N)[C@H](O)[C@H](C)O1 [DOXORUBICIN]	6.39	–	6.06
CCOC(=O)c1nn(-c2ccc([N+](=O)[O-])cc2)/c(=N/c2nc(-c3c(C)n(C)n(-c4ccccc4)c3=O)cs2)s1	5.06	5.00	5.09
Cc1ccc(/C=C2\S/C(=N\c3nc(-c4c(C)n(C)n(-c5ccccc5)c4=O)cs3)N(c3ccccc3)C2=O)cc1	< 4.00	< 4.00	< 4.00
Cc1c(-c2csc(/N=C3\S/C(=C\c4ccccc4)C(=O)N3c3ccccc3)n2)c(=O)n(-c2ccccc2)n1C	< 4.00	< 4.00	4.20
Cc1c(-c2csc(/N=C3\S/C(=C\c4ccco4)C(=O)N3c3ccccc3)n2)c(=O)n(-c2ccccc2)n1C	4.86	4.65	4.78
Cc1c(-c2csc(/N=C3\S/C(=C\c4ccc(Cl)cc4)C(=O)N3c3ccccc3)n2)c(=O)n(-c2ccccc2)n1C	< 4.00	< 4.00	< 4.00
CC(=O)c1nn(-c2ccc(Cl)cc2)/c(=N/c2nc(-c3c(C)n(C)n(-c4ccccc4)c3=O)cs2)s1	< 4.00	< 4.00	< 4.00
Cc1c(-c2csc(NC(=S)Nc3ccccc3)n2)c(=O)n(-c2ccccc2)n1C	5.11	5.00	5.08
CC(=O)c1nn(-c2ccc(C)cc2)/c(=N/c2nc(-c3c(C)n(C)n(-c4ccccc4)c3=O)cs2)s1	4.68	4.25	4.50
CCOC(=O)c1nn(-c2ccc(C)cc2)/c(=N/c2nc(-c3c(C)n(C)n(-c4ccccc4)c3=O)cs2)s1	< 4.00	< 4.00	< 4.00
